Results collected from several papers.
Lines come from different studies, so protocols differ.
BTK: Tyrosine-protein kinase BTK (BTK, Homo sapiens, UniProt Q06187)

COc1ccc2oc(-c3ccc4nc(N)oc4c3)c/c(=N\c3ccccc3NC(=O)CCN)c2c1  remaining signal (Tyrosine-protein kinase BTK (BTK, Homo sapiens, UniProt Q06187, R28H); cell-free assay; 1 µM): 99%
CC#CC(=O)N1CCC[C@H]1c1nc(-c2ccc(C(=O)Nc3ccccn3)cc2)c2c(N)nccn12  inhibition (BTK; enzyme activity; inhibitor; 1 µM): 100%
C=CC(=O)Nc1cccc(Oc2nc(Nc3ccc(N4CCN(C)CC4)cc3)nc3ccoc23)c1  kinact/KI (Tyrosine-protein kinase BTK, non-phosphorylated (BTK, Homo sapiens, UniProt Q06187); cell-free assay; TR-FRET): 219000 M⁻¹ s⁻¹
Cc1nc(Nc2ncc(C(=O)Nc3c(C)cccc3Cl)s2)cc(N2CCC(O)CC2)n1  inhibition (BTK; enzyme activity; inhibitor; mobility shift; 1 nM): 77%
COc1ccc2[nH]c3c4[nH]c5ccc(OC)cc5c4c4c(c3c2c1)C(=O)NC4=O  remaining binding (BTK; binding; competition with immobilised ligand; 1 µM): 74%
CCCCC(=O)Nc1ccc(-c2ccc3ncn(CCC)c(=O)c3c2)cn1  remaining binding (BTK; binding; competition with immobilised ligand; 0.5 µM): 89%
[2H]c1cc(C)c(NC(=O)c2cnc(Nc3cc(N4CC[C@@H](O)C4)nc(C)n3)s2)c(Cl)c1  inhibition (BTK; enzyme activity; inhibitor; mobility shift; 1 nM): 73%
N#Cc1ccc(NC(=O)Nc2ccccc2)cc1  remaining binding (BTK; cell-free assay; competition with immobilised ligand; 25 µM): 89%
CO[C@@H]1[C@H](N(C)C(=O)c2ccccc2)C[C@H]2O[C@]1(C)n1c3ccccc3c3c4c(c5c6ccccc6n2c5c31)C(=O)NC4  inhibition (BTK; enzyme activity; inhibitor; 1 µM): 0%
CN1CCN(C(=O)c2ccc(NC(=O)Nc3ccc(N(C)c4ccnc(Nc5ccc(CS(C)(=O)=O)cc5)n4)cc3)cc2)CC1  remaining binding (BTK; binding; competition with immobilised ligand; 1 µM): 50%
Cc1nc(Nc2ncc(C(=O)Nc3c(C)cccc3Cl)s2)cc(N2CC[C@H](N)C2)n1  inhibition (BTK; enzyme activity; inhibitor; mobility shift; 1 nM): 65%
C#Cc1cnc(Nc2ccnc(CO)c2)nc1Nc1ccccc1S(C)(=O)=NC#N (stereo not shown)  remaining signal (BTK; cell-free assay; 1 µM): 41%
C1=C/COCc2cc(ccc2OCCN2CCCC2)Nc2nccc(n2)-c2cccc(c2)COC/1  remaining signal (BTK; cell-free assay; 0.1 µM): 100%
